Test results as given in ChEMBL document CHEMBL1124846, “Synthesis, antiproliferative, and antiviral activity of certain 4-substituted and 4,5-disubstituted 7-[(1,3-dihydroxy-2-propoxy)methyl]pyrrolo[2,3-d]pyrimidines” (J Med Chem, 1990).
Where “and” joins values, the source holds several entries; their conditions need not be identical. Equal values may be shown once.

Key:
[1] = Cytotoxic activity against BSC cells; format: cell-based; conditions: Cercopithecidae
How it was run: (§1)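 Cytotoxicity was scored visually in uninfected HFF or BSC-1 monolayers within the plaque-reduction assays. Drug-induced cytopathology was read at 35- and 60-fold magnification on a 0 to 4+ scale on the day plaques were stained and counted.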

Human alphaherpesvirus 1 [2] = assay: Inhibition of herpes simplex virus (HSV-1) in plaque reduction assay; format: functional, organism-based
How it was run: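 HSV-1 S-148 strain plaque reduction in BSC-1 monkey kidney monolayers, with about 100 PFU inoculum and compound dissolved in the overlay medium. IC50 came from linear regression of percent inhibition against log concentration, with a positive control in each set.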

Human alphaherpesvirus 1 [3] = assay: Inhibition of herpes simplex virus (HSV-1) in yield reduction assay; format: functional, organism-based
Human betaherpesvirus 5 = assay: Inhibition of human cytomegalovirus (HCMV) in plaque reduction assay; format: functional, organism-based
How it was run: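 HCMV Towne strain (plaque-purified P0) plaque reduction in HFF monolayers in MEM(E) with 10% FBS. Inoculum held about 50 PFU, with compound dissolved in the overlay medium. IC50 came from linear regression of percent inhibition against log concentration, with ganciclovir or acyclovir positive controls in every set; two to five experiments.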

[4] = Cytotoxic activity against HFF cells.; format: cell-based; conditions: Homo sapiens; how it was run: as §1
Neoplastic cell line = assay: Cytotoxic activity against KB cells.; format: cell-based; conditions: Homo sapiens
How it was run: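 KB cells (human oral epidermoid carcinoma) grown in MEM(H) with 5% FBS. Compound effect on incorporation of radiolabelled precursors into DNA, RNA and protein was measured. IC50s came from linear regression of percent inhibition against log concentration, and the three IC50s were averaged.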

L1210 [5] = assay: In vitro inhibition of L1210 cell growth.; format: functional, Mus musculus; set-up: concentration or dose not given beside the values
How it was run: (§2)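 Murine L1210 leukemia cells in static suspension culture in Fischer's medium with compound for 4 days. Growth rate is the ratio of control to treated population doubling time; where the rate changed, the final rate was used. IC50 is the concentration giving 50% of control growth rate; single-concentration value at 100 μM.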

L1210 [6] = assay: In vitro inhibition of L1210 cell growth to half of the control rate; format: functional, cell-based; conditions: Mus musculus; how it was run: as §2

| SMILES | IC50 [1] | IC50 (Human alphaherpesvirus 1 [2]) | IC90 (Human alphaherpesvirus 1 [3]) | IC50 (Human betaherpesvirus 5) | IC50 (Human betaherpesvirus 5; Human betaherpesvirus 5) | IC50 [4] | IC50 (Neoplastic cell line) | Activity (L1210 [5]) | IC50 (L1210 [6]) |
| --- | --- | --- | --- | --- | --- | --- | --- | --- | --- |
| Nc1ncnc2c1c(Cl)cn2COC(CO)CO | > 100 µM | 16 µM | 22 µM | 8 µM | 9.8 µM | > 100 µM | > 100 µM | 6% | 2.3 µM |
| Nc1ncnc2c1c(I)cn2COC(CO)CO | – | 4 µM | – | 3.1 µM and 0.9 µM | – | > 100 µM | – | 6% | 2.8 µM |
| CCNc1ncnc2c1c(Cl)cn2COC(CO)CO | > 100 µM | > 100 µM | – | – | 100 µM | > 100 µM | – | 78% | > 100 µM |
| OCC(CO)OCn1cc(Br)c2c(NO)ncnc21 | – | 2.9 µM | > 100 µM | 1.2 µM and 10 µM | – | > 100 µM | 320 µM | 0% | 3.7 µM |
